Rad51 HR inh = Rad51 (human) homologous recombination inhibition; Q06609; hRad51 DNA strand exchange, fluorescence dequenching; inhibition, % at 10 µM; 200,000 tested, 0.085% active;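 active means inhibition above 40% at the single screening dose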
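Assay system: Human Rad51 nucleoprotein filaments preassembled on unlabelled ssDNA | Reagent: Donor/quencher-labelled 47-bp dsDNA substrate | Doses: One concentration, 10 µM final | Times: 37 °C 15-min filament assembly, 30-min compound preincubation, 15-min exchange | Technique: Fluorescein emission 520 nm, excitation 485 nm | Benchmarks: Plate control and blank wells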
Mdm2 ligase inh = Mdm2 E3 ligase (human) inhibition. Q00987. cell-based MDM2 ubiquitination luciferase reporter, 2 h; 0 = plate control, 100 = twice control, blank-subtracted. signal enhancement, % at 5 µM. 210,000 tested, 0.11% active;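 active means signal enhancement of 30% or more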;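 further: luminescence tracks abundance of the self-degrading MDM2-luciferase fusion protein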
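Material: Stable MDM2–luciferase fusion reporter cells | Amount: 2000 cells seeded into each well | Dosing: One concentration, 5 µM, with 0.2% DMSO | Incubation: 4 h cell settling then 2 h compound exposure, 37 °C | Measured by: Luciferase luminescence | Read-out basis: % enhancement relative to plate controls after blank subtraction | Benchmarks: Control and blank well means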
PKD1 inh = blocks activity of human protein kinase D1; PKD1 kinase fluorescence polarization assay; 200,000 tested, 0.056% active; AID 797; inhibition, % (test concentration not listed); Q15139; in the data active means inhibition above about 50%
PERK inhibitor = inhibitors of human PERK kinase. Q9NZJ5. inhibition, % at 5.6 µM. 220,000 tested, 0.17% active. CHO PERK-DD fusion, SEAP luminescence translation reporter;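 active means inhibition above the mean inhibition of all tested compounds plus 3 SD, set separately per screening campaign, cut at about 2.9% in these data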;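 further: PERK kinase domain activated by AP20187 dimerizer at 100 nM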
Hck-Nef inh = inhibitors of human Hck kinase activated by Nef; inhibition, % at 20 µM; AID 463187; Recombinant Hck-YEEI plus Nef, Z-Lyte FRET kinase assay; P08631; 220,000 tested, 0.68% active;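 active means Hck-Nef kinase inhibition above about 50%, limit read from the data; inactive means inhibition below that limit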
Target sequence (P08631 whole entry, looked up): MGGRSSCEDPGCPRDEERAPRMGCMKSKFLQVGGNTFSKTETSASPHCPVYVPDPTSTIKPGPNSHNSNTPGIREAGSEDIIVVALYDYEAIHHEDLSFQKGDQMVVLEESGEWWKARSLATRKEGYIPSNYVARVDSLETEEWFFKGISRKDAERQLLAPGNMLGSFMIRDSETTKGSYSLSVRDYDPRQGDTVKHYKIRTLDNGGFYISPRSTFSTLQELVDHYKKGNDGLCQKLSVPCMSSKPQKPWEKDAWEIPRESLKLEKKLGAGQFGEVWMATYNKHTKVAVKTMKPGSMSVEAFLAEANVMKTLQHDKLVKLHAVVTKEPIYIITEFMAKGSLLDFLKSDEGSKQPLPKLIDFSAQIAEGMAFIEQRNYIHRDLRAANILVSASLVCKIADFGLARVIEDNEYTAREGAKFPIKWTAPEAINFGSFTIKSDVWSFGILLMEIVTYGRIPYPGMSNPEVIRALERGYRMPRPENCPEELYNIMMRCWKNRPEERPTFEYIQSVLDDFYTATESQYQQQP
H9c2 TAG inh = inhibitors of triacylglycerol accumulation | H9c2 cells, Nile Red lipid (TAG) fluorescence; cells loaded with 200 µM oleic acid | inhibition, % at 12.5 µM | 230,000 tested, 0.66% active | AID 651582;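 active means pattern-corrected inhibition of lipid staining of at least 50% with the nuclear-stain viability signal not falling by more than 50%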
Hck Nef conf = Hck-Nef kinase inhibition, confirmation | 1,300 tested, 28% active | Recombinant Hck-YEEI:Nef, Z-Lyte FRET kinase assay | calls only at 10 µM | shares compounds with Hck-Nef inh;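 active means average inhibition of at least 50%, with Z-scores no higher than 3 in both the phospho-tyrosine peptide and fluorescence counterscreens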
Numbers stand for hits. Most compounds without a hit are left out; they make up all but 1.3% or so of the library.

`CC(=O)Oc1cc2oc(=O)cc(C)c2cc1Cl` gave Rad51 HR inh inactive, Mdm2 ligase inh inactive, PERK inhibitor inactive, Hck-Nef inh active and H9c2 TAG inh inactive.
O=C(Nc1ccc2nc(-c3ccco3)c(-c3ccco3)nc2c1)N1CCN(c2ccccn2)CC1 was read as Mdm2 ligase inh inactive, PKD1 inh inactive, PERK inhibitor inactive, Hck-Nef inh 56.5 and Hck Nef conf inactive.
`COc1ccc(NC(=O)COC(=O)CNC(=O)c2cccs2)cc1Cl` gave H9c2 TAG inh inactive.
Screening C(=N\Nc1ncnc2nc[nH]c12)/c1cccs1 returned Rad51 HR inh inactive, Mdm2 ligase inh inactive, PKD1 inh inactive, PERK inhibitor inactive, Hck-Nef inh 81.6, H9c2 TAG inh inactive and Hck Nef conf active.
`Cc1cccn2c(=O)c3cc(C(=O)NCCN4CCOCC4)c(=N)n(CCc4ccccc4)c3nc12` gave Mdm2 ligase inh inactive, PKD1 inh inactive, PERK inhibitor inactive and Hck-Nef inh 61.3.
Screening Cc1ccc(NC(=O)c2ccc(CSc3nnc(C)s3)cc2)cc1 returned Rad51 HR inh inactive, Mdm2 ligase inh inactive, PKD1 inh inactive, PERK inhibitor inactive, Hck-Nef inh inactive and H9c2 TAG inh inactive.
COc1cc(NC(=O)c2cccs2)c(C(=O)OCC(=O)NC(=O)NC(C)(C)C)cc1OC was read as Rad51 HR inh inactive, Mdm2 ligase inh inactive, PKD1 inh inactive, PERK inhibitor inactive, Hck-Nef inh inactive and H9c2 TAG inh inactive.
Screening c1ccc(C(=C2CCCO2)c2ccccc2)cc1 returned H9c2 TAG inh inactive.
`CCOC(=O)c1cc2nc(Nc3ccc(OC)cc3)sc2s1` gave Rad51 HR inh inactive, Mdm2 ligase inh inactive, PKD1 inh inactive, PERK inhibitor inactive, Hck-Nef inh 51.4 and Hck Nef conf inactive.
Screening O=C(Nc1cccc(NC(=O)c2ccc(Br)o2)n1)c1ccc(Br)o1 returned Rad51 HR inh inactive, Mdm2 ligase inh inactive, PKD1 inh inactive, PERK inhibitor inactive, Hck-Nef inh 98.1 and Hck Nef conf inactive.
Screening Cc1cccc2sc(N(CCCN(C)C)C(=O)c3ccc(S(=O)(=O)N4CCc5ccccc5C4)cc3)nc12 returned H9c2 TAG inh inactive.
Screening Cc1cc(C)cc(C(O)c2ncc(-c3ccc4ccccc4c3)[nH]2)c1 (stereo unspecified) returned H9c2 TAG inh inactive.
Screening CNc1cncc(-c2cccc(NS(C)(=O)=O)c2)n1 returned H9c2 TAG inh inactive.
Screening O=C(CSc1nnc(-c2ccco2)c(-c2ccco2)n1)c1ccccc1 returned Rad51 HR inh inactive, Mdm2 ligase inh inactive, PKD1 inh inactive, PERK inhibitor inactive, Hck-Nef inh 69.2, H9c2 TAG inh inactive and Hck Nef conf inactive.
For Cc1ccccc1/C=N/Nc1ncnc2nc[nH]c12 the results were Rad51 HR inh inactive, Mdm2 ligase inh inactive, PERK inhibitor inactive, Hck-Nef inh 74.8, H9c2 TAG inh inactive and Hck Nef conf active.
`COc1ccc(CCNc2c3ccccc3nc3ccccc23)cc1OC` gave Rad51 HR inh inactive, Mdm2 ligase inh inactive, PERK inhibitor inactive, Hck-Nef inh 56.3, H9c2 TAG inh 55.4 and Hck Nef conf inactive.
`COc1ccc2oc(=O)c(C(=O)NCC3CCCO3)cc2c1` (stereo unspecified) gave Rad51 HR inh inactive, Mdm2 ligase inh inactive, PKD1 inh inactive, PERK inhibitor inactive, Hck-Nef inh inactive and H9c2 TAG inh inactive.
`O=C(NC(=S)Nc1ccc(-c2nc3ncccc3o2)cc1)c1ccccc1F` gave PKD1 inh inactive, PERK inhibitor inactive, Hck-Nef inh 52.3, H9c2 TAG inh inactive and Hck Nef conf inactive.
COCCCn1c(=NC(C)=O)c(C#N)cc2c(=O)n3cccc(C)c3nc21 was read as Mdm2 ligase inh inactive, PERK inhibitor inactive, Hck-Nef inh inactive and H9c2 TAG inh inactive.
Screening CNc1ccc(Br)cc(C(=O)/C=C/c2cccc(Cl)c2Cl)c1=O returned Rad51 HR inh inactive, Mdm2 ligase inh inactive, PKD1 inh inactive, PERK inhibitor inactive, Hck-Nef inh 50.8, H9c2 TAG inh inactive and Hck Nef conf inactive.
Screening CCOc1ccc(-c2ccc(C=O)o2)c([N+](=O)[O-])c1 returned Rad51 HR inh inactive, Mdm2 ligase inh inactive, PKD1 inh inactive, PERK inhibitor inactive, Hck-Nef inh 100 and Hck Nef conf inactive.
Screening Cc1cc(=O)oc2c(C)c(OC(=O)c3ccco3)ccc12 returned H9c2 TAG inh inactive.
Screening COc1ccc(CCn2nnc3ccccc3c2=O)cc1OC returned H9c2 TAG inh inactive.
Cc1ccccc1NC(=O)COC(=O)/C=C/c1cccc(C(F)(F)F)c1 was read as Rad51 HR inh inactive, Mdm2 ligase inh inactive, PKD1 inh inactive, PERK inhibitor inactive and Hck-Nef inh inactive.
For CCC(C)NC(=O)CCC(=O)Nc1ccc2nc(N3CC(C)CC(C)C3)cc(C)c2c1 (stereo unspecified) the results were Rad51 HR inh inactive, Mdm2 ligase inh inactive, PKD1 inh inactive, PERK inhibitor inactive, Hck-Nef inh 52.3, H9c2 TAG inh inactive and Hck Nef conf inactive.
For N#Cc1ccccc1OCC(=O)OCC(=O)c1c[nH]c2ccccc12 the results were H9c2 TAG inh inactive.
`O=C(Oc1cc2oc(=O)c3c(c2cc1Cl)CCCC3)c1cccs1` gave Rad51 HR inh inactive, Mdm2 ligase inh inactive, PKD1 inh inactive, PERK inhibitor inactive, Hck-Nef inh 77.9 and H9c2 TAG inh inactive.
`CCOC(=O)c1c(NC(=O)N/N=C/c2ccc(O)c(OC)c2)sc(C(C)=O)c1C` gave Rad51 HR inh inactive, PERK inhibitor inactive, Hck-Nef inh 60.8 and Hck Nef conf inactive.
C[C@H](CO)N1C[C@H](C)[C@H](CN(C)S(C)(=O)=O)OCc2cnnn2CCCC1=O was read as H9c2 TAG inh inactive.
`O=C(NC(=S)Nc1ccc(Cc2ccncc2)cc1)c1ccccc1F` gave Mdm2 ligase inh inactive, PKD1 inh inactive, PERK inhibitor inactive, Hck-Nef inh inactive and H9c2 TAG inh inactive.
`O=C(Cn1c2ccccc2c(=O)c2ccccc21)N/N=C/c1ccc(N2CCCC2)c([N+](=O)[O-])c1` gave Rad51 HR inh inactive, Mdm2 ligase inh inactive, PKD1 inh inactive, PERK inhibitor inactive and Hck-Nef inh inactive.
